Source: ChEMBL document CHEMBL1158097, “Kahalalide derivatives from the Indian sacoglossan mollusk Elysia grandifolia” (J Nat Prod, 2006)
Activity calls are given as the source filed them. The rule behind the calls is not given here.

Columns and labels:
MCF7 = test: Cytotoxicity against human MCF7 cells after 24 hrs by MTT assay; format: functional, cell-based; conditions: MCF7, 24 h
In short: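 MCF7 cells were exposed to compounds for 24 h, and viability was read as MTT reduction by absorbance of reduced MTT at 560 nm. DMSO served as control. Data are mean ± SEM, n = 3.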

[1] = Cytotoxicity against mouse L1578Y cells after 24 hrs by MTT assay; format: functional, cell-based
HeLa = test: Cytotoxicity against human HeLa cells after 24 hrs by MTT assay; format: functional, cell-based
H4IIE = test: Cytotoxicity against rat H4IIE cells after 24 hrs by MTT assay; format: functional, cell-based
PC-12 = test: Cytotoxicity against rat PC12 cells after 24 hrs by MTT assay; format: functional, cell-based
Cladosporium herbarum = test: Antifungal activity against Cladosporium herbarum DSM 62121 at 5 ug/disk after 24 hrs by agar diffusion assay; format: functional; conditions: for zone of inhibition at 5 µg/disc: DSM 62121, 24 h, read-out: IZ
Cladosporium cucumerinum = test: Antifungal activity against Cladosporium cucumerinum DSM 62122 at 5 ug/disk after 24 hrs by agar diffusion assay; format: functional; conditions: for zone of inhibition at 5 µg/disc: DSM 62122, 24 h, read-out: IZ
Saccharomyces cerevisiae = test: Antifungal activity against Saccharomyces cerevisiae DSM 1333 at 5 ug/disk after 24 hrs by agar diffusion assay; format: functional, organism-based
Bacillus subtilis = test: Antibacterial activity against Bacillus subtilis DSM 2109 at 5 ug/disk after 24 hrs by agar diffusion assay; format: functional, organism-based
Escherichia coli = test: Antibacterial activity against Escherichia coli DSM 10290 at 5 ug/disk after 24 hrs by agar diffusion assay; format: functional, organism-based

For `CC(C)CCCCCC1CC(=O)N[C@H](C)C(=O)N[C@H](C)C(=O)NC(CC(C)C)C(=O)N2CCC[C@H]2C(=O)NC(CC(C)C)C(=O)N[C@@H](Cc2c[nH]c3ccccc23)C(=O)O1` (some centres undefined) [KAHALALIDE E], which IC50 (MCF7) is on record?
The IC50 was 4.5 µM.

Which IC50 (MCF7) does the source give for `C/C=C1\NC(=O)[C@H](Cc2ccccc2)NC(=O)[C@@H](C(C)C)NC(=O)[C@@H]([C@H](C)CC)NC(=O)[C@H](NC(=O)[C@H](NC(=O)[C@H](CCCN)NC(=O)[C@H]2CCCN2C(=O)[C@H](NC(=O)[C@@H](NC(=O)[C@@H](NC(=O)[C@H](NC(=O)CCCC(C)C)C(C)C)[C@@H](C)O)C(C)C)C(C)C)[C@H](C)CC)[C@H](C)OC(=O)[C@H](C(C)C)NC1=O` [KAHALALIDE F] here?
The IC50 was 0.22 µM.

What about the IC50 [1] of the same molecule?
Its IC50 is 4.26 µM.

What about the Activity (HeLa) of the same molecule?
The Activity was “inactive”.

What about the Activity (H4IIE) of the same molecule?
The Activity was “inactive”.

What about the Activity (PC-12) of the same molecule?
The Activity was “inactive”.

What about the zone of inhibition at 5 µg/disc (Cladosporium herbarum) of the same molecule?
Its zone of inhibition at 5 µg/disc is 17 mm.

What about the zone of inhibition at 5 µg/disc (Cladosporium cucumerinum) of the same molecule?
The zone of inhibition at 5 µg/disc was 24 mm.

And the Activity (Saccharomyces cerevisiae)?
Its Activity is “inactive”.

And the Activity (Bacillus subtilis)?
Its Activity is “inactive”.

And the Activity (Escherichia coli)?
Its Activity is “inactive”.

Which results are given for `C/C=C1\NC(=O)[C@H](Cc2ccccc2)NC(=O)C(C(C)C)NC(=O)C(C(C)C)NC(=O)[C@H](NC(=O)[C@H](NC(=O)[C@H](CCCN)NC(=O)[C@H]2CCCN2C(=O)C(NC(=O)C(NC(=O)C(NC(=O)[C@@H](CCC(=O)O)NC(=O)CCCCCC(C)C)C(C)C)C(C)C)C(C)C)[C@@H](C)CC)[C@@H](C)OC(=O)C(C(C)C)NC1=O` (some centres undefined) [KAHALALIDE R]?
IC50 (MCF7): 0.14 µM; IC50 [1]: 4.28 µM; Activity (HeLa): inactive; Activity (H4IIE): inactive; Activity (PC-12): inactive; zone of inhibition at 5 µg/disc (Cladosporium herbarum): 16 mm; zone of inhibition at 5 µg/disc (Cladosporium cucumerinum): 24 mm; Activity (Saccharomyces cerevisiae): inactive; Activity (Bacillus subtilis): inactive; Activity (Escherichia coli): inactive

Which IC50 (MCF7) does the source give for `C/C=C1\NC(=O)[C@H](Cc2ccccc2)NC(=O)C(C(C)C)NC(=O)C(C(C)C)NC(=O)[C@H](NC(=O)[C@H](NC(=O)[C@H](CCCN)NC(=O)[C@H]2CCCN2C(=O)C(NC(=O)C(NC(=O)C(NC(=O)[C@@H](CCC(=O)O)NC(=O)CCCC(O)CC(C)C)C(C)C)C(C)C)C(C)C)[C@@H](C)CC)[C@@H](C)OC(=O)C(C(C)C)NC1=O` (some centres undefined) [KAHALALIDE S] here?
The IC50 was 3.55 µM.

What about the Activity (Cladosporium herbarum) of the same molecule?
Its Activity is “inactive”.

And the Activity (Cladosporium cucumerinum)?
Its Activity is “inactive”.

And the Activity (Saccharomyces cerevisiae)?
The Activity was “inactive”.

What about the Activity (Bacillus subtilis) of the same molecule?
Its Activity is “inactive”.

What about the Activity (Escherichia coli) of the same molecule?
Its Activity is “inactive”.

With NYSTATIN as the molecule, how does the inhibition zone (IZ) (Cladosporium herbarum) read?
Its inhibition zone (IZ) is 19 mm.

What about the inhibition zone (IZ) (Cladosporium cucumerinum) of the same molecule?
The inhibition zone (IZ) was 39 mm.
